Converted amounts (≈) assume the structure as drawn. The source made the active and inactive calls. The rule behind the calls is not given here.
Legend:
HT-29 = assay: Growth inhibition of human HT-29 cells at 10 uM after 48 hrs by sulforhodamine B assay; assay type: functional, cell-based
NCI-H460 [1] = assay: Growth inhibition of human NCI-H460 cells at 10 uM after 48 hrs by sulforhodamine B assay; assay type: functional, cell-based
BT-549 = assay: Growth inhibition of human BT549 cells at 10 uM after 48 hrs by sulforhodamine B assay; assay type: functional, cell-based
OVCAR-3 = assay: Growth inhibition of human OVCAR3 cells at 10 uM after 48 hrs by sulforhodamine B assay; assay type: functional, cell-based
RPMI-8226 = assay: Growth inhibition of human RPMI8226 cells at 10 uM after 48 hrs by sulforhodamine B assay; assay type: functional, cell-based
NCI/ADR-RES = assay: Growth inhibition of human NCI-ADR-RES cells at 10 uM after 48 hrs by sulforhodamine B assay; assay type: functional, cell-based
SK-MEL-5 = assay: Growth inhibition of human SK-MEL-5 cells at 10 uM after 48 hrs by sulforhodamine B assay; assay type: functional, cell-based
Escherichia coli [2] = assay: Antibacterial activity against Escherichia coli K-12 BAS901 harboring genetically modified imp-4213, zab4292::Tn5 assessed as growth inhibition after 16 hrs by broth dilution method; assay type: functional; conditions: K-12 BAS901, 16 h
How it was run: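 Kanamycin-resistant strain grown overnight in LB with kanamycin 50 µg/mL, diluted 10-fold, then shaken at 37 °C for 45 min–1 h (~10⁸ CFU/mL). Diluted ~1000-fold to 10⁵ CFU/mL in LB. DMSO stocks (20 mM) prepared as 4X working solutions in LB. Seven 1:2 serial dilutions mixed with equal-volume inoculum. OD600 read with shaking.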

NCI-H460 [3] = assay: Cytotoxicity against human NCI-H460 cells assessed as inhibition of cell viability by MTT assay; assay type: functional, cell-based
How it was run: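 NCI-H460 cells in RPMI 1640 with 10% FBS and 2 mM glutamine at 37 °C, 5% CO₂. Seeded at 10,000 cells/well for 12 h, then dosed in 1% FBS medium (DMSO below 0.1% final). MTT (10 µL of 5 mg/mL) for 4 h, formazan dissolved in DMSO for 45 min, absorbance at 562 nm. Triplicate wells, at least three runs (N = 9).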

HCT-15 = assay: Growth inhibition of human HCT15 cells at 10 uM after 48 hrs by sulforhodamine B assay; assay type: functional, cell-based
SR = assay: Growth inhibition of human SR cells at 10 uM after 48 hrs by sulforhodamine B assay; assay type: functional, cell-based
SF-539 = assay: Growth inhibition of human SF539 cells at 10 uM after 48 hrs by sulforhodamine B assay; assay type: functional, cell-based
CAKI-1 = assay: Growth inhibition of human CAKI-1 cells at 10 uM after 48 hrs by sulforhodamine B assay; assay type: functional, cell-based
DU-145 = assay: Growth inhibition of human DU145 cells at 10 uM after 48 hrs by sulforhodamine B assay; assay type: functional, cell-based
PC-3 = assay: Growth inhibition of human PC3 cells at 10 uM after 48 hrs by sulforhodamine B assay; assay type: functional, cell-based
MCF7 = assay: Growth inhibition of human MCF7 cells at 10 uM after 48 hrs by sulforhodamine B assay; assay type: functional, cell-based
A498 = assay: Growth inhibition of human A498 cells at 10 uM after 48 hrs by sulforhodamine B assay; assay type: functional, cell-based
[4] = Antibacterial activity against Bacillus subtilis JH642 containing trpC2 pheA1 assessed as growth inhibition after 16 hrs by broth dilution method; assay type: functional, Bacillus subtilis subsp. subtilis str. JH642
How it was run: (§1)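 Strains grown overnight in LB, diluted 10-fold, shaken at 37 °C for 45 min–1 h (~10⁸ CFU/mL), then diluted ~1000-fold to ~10⁵ CFU/mL. Broth dilution in LB: 20 mM DMSO stocks, 1:2 serial dilutions giving seven concentrations, inoculum added 1:1. OD600 read with shaking.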

SNB-75 = assay: Growth inhibition of human SNB75 cells at 10 uM after 48 hrs by sulforhodamine B assay; assay type: functional, cell-based
MDA-MB-435 = assay: Growth inhibition of human MDA-MB-435 cells at 10 uM after 48 hrs by sulforhodamine B assay; assay type: functional, cell-based
A549 = assay: Growth inhibition of human A549 cells at 10 uM after 48 hrs by sulforhodamine B assay; assay type: functional, cell-based
Escherichia coli [5] = assay: Antibacterial activity against Escherichia coli K-12 MG1655 assessed as growth inhibition after 16 hrs by broth dilution method; assay type: functional; conditions: K-12 substr. MG1655, 16 h; how it was run: as §1

For `CCCCCCCCCCCCO[C@@H]1O[C@@H](C)[C@H](O[C@@H]2O[C@@H](C)[C@H](OC(C)=O)[C@@H](O[C@@H]3O[C@@H](C)[C@H](O)[C@@H](O[C@@H]4O[C@@H](C)[C@H](OC(C)=O)[C@@H](O)[C@H]4O)[C@H]3OC(C)=O)[C@H]2O)[C@@H](O)[C@H]1O`, the “growth inhibition (GI)” value (HT-29) was “inactive”, the “growth inhibition (GI)” value (NCI-H460 [1]) was “inactive” and the “growth inhibition (GI)” value (BT-549) was “inactive”. The “growth inhibition (GI)” value (OVCAR-3) was “inactive”, the “growth inhibition (GI)” value (RPMI-8226) was “inactive” and the “growth inhibition (GI)” value (NCI/ADR-RES) was “inactive”. For the same molecule, the “growth inhibition (GI)” value (SK-MEL-5) was “inactive”, the MIC (Escherichia coli [2]) was 16 µM (≈ 14.4 µg/mL) and the IC50 (NCI-H460 [3]) was 16.5 µM. The “growth inhibition (GI)” value (HCT-15) was “inactive”, the “growth inhibition (GI)” value (SR) was “inactive” and the “growth inhibition (GI)” value (SF-539) was “inactive”. For the same molecule, the “growth inhibition (GI)” value (CAKI-1) was “inactive”, the “growth inhibition (GI)” value (DU-145) was “inactive” and the “growth inhibition (GI)” value (PC-3) was “inactive”. For the same molecule, the “growth inhibition (GI)” value (MCF7) was “inactive”, the “growth inhibition (GI)” value (A498) was “inactive” and the MIC [4] was 8 µM (≈ 7.18 µg/mL). For the same molecule, the “growth inhibition (GI)” value (SNB-75) was “inactive”, the “growth inhibition (GI)” value (MDA-MB-435) was “inactive” and the “growth inhibition (GI)” value (A549) was “inactive”. The MIC (Escherichia coli [5]) was > 64 µM.

For `CCCCCCCCCCCCO[C@@H]1O[C@@H](C)[C@H](O[C@@H]2O[C@@H](C)[C@H](OC(C)=O)[C@@H](O[C@@H]3O[C@@H](C)[C@H](O)[C@@H](O[C@@H]4O[C@@H](C)[C@H](O)[C@@H](O)[C@H]4O)[C@H]3OC(C)=O)[C@H]2O)[C@@H](O)[C@H]1O`, the “growth inhibition (GI)” value (HT-29) was “inactive”, the “growth inhibition (GI)” value (NCI-H460 [1]) was “inactive” and the “growth inhibition (GI)” value (BT-549) was “inactive”. The “growth inhibition (GI)” value (OVCAR-3) was “inactive”, the “growth inhibition (GI)” value (RPMI-8226) was “inactive” and the “growth inhibition (GI)” value (NCI/ADR-RES) was “inactive”. For the same molecule, the “growth inhibition (GI)” value (SK-MEL-5) was “inactive”, the MIC (Escherichia coli [2]) was 16 µM (≈ 13.7 µg/mL) and the IC50 (NCI-H460 [3]) was 15.4 µM. The “growth inhibition (GI)” value (HCT-15) was “inactive”, the “growth inhibition (GI)” value (SR) was “inactive” and the “growth inhibition (GI)” value (SF-539) was “inactive”. The “growth inhibition (GI)” value (CAKI-1) was “inactive”, the “growth inhibition (GI)” value (DU-145) was “inactive” and the “growth inhibition (GI)” value (PC-3) was “inactive”. The “growth inhibition (GI)” value (MCF7) was “inactive”, the “growth inhibition (GI)” value (A498) was “inactive” and the MIC [4] was 8 µM (≈ 6.84 µg/mL). The “growth inhibition (GI)” value (SNB-75) was “inactive”, the “growth inhibition (GI)” value (MDA-MB-435) was “inactive” and the “growth inhibition (GI)” value (A549) was “inactive”. For the same molecule, the MIC (Escherichia coli [5]) was > 64 µM.

In the case of `CCCCCCCCCCCCO[C@@H]1O[C@@H](C)[C@H](O[C@@H]2O[C@@H](C)[C@H](OC(C)=O)[C@@H](O[C@@H]3O[C@@H](C)[C@H](OC(C)=O)[C@@H](O[C@@H]4O[C@@H](C)[C@H](O)[C@@H](O)[C@H]4O)[C@H]3OC(C)=O)[C@H]2O)[C@@H](O)[C@H]1O`, the “growth inhibition (GI)” value (HT-29) is reported as “inactive”, the “growth inhibition (GI)” value (NCI-H460 [1]) is reported as “inactive” and the “growth inhibition (GI)” value (BT-549) is reported as “inactive”. For the same molecule, the “growth inhibition (GI)” value (OVCAR-3) was “inactive”, the “growth inhibition (GI)” value (RPMI-8226) was “inactive” and the “growth inhibition (GI)” value (NCI/ADR-RES) was “inactive”. The “growth inhibition (GI)” value (SK-MEL-5) was “inactive”, the MIC (Escherichia coli [2]) was > 64 µM and the IC50 (NCI-H460 [3]) was 12.2 µM. The “growth inhibition (GI)” value (HCT-15) was “inactive”, the “growth inhibition (GI)” value (SR) was “inactive” and the “growth inhibition (GI)” value (SF-539) was “inactive”. For the same molecule, the “growth inhibition (GI)” value (CAKI-1) was “inactive”, the “growth inhibition (GI)” value (DU-145) was “inactive” and the “growth inhibition (GI)” value (PC-3) was “inactive”. The “growth inhibition (GI)” value (MCF7) was “inactive”, the “growth inhibition (GI)” value (A498) was “inactive” and the MIC [4] was 8 µM (≈ 7.18 µg/mL). The “growth inhibition (GI)” value (SNB-75) was “inactive”, the “growth inhibition (GI)” value (MDA-MB-435) was “inactive” and the “growth inhibition (GI)” value (A549) was “inactive”. For the same molecule, the MIC (Escherichia coli [5]) was > 64 µM.

From ChEMBL document CHEMBL2203229, “Structure Activity Relationship Study of the Cleistriosides and Cleistetrosides for Antibacterial/Anticancer Activity” (ACS Med Chem Lett, 2012)
